Source: publication PMC6570502 (Chembiochem : a European journal of chemical biology, 2019)
Changes are numbered by the printed parent chain.

What was measured:
Format in all cases: biochemical
wild type KDM4A = target: T1, wild type KDM4A (Homo sapiens, UniProt O75164); assay: MALDI demethylase assay, H3K9me3 substrate peptide, wild type enzyme; settings: 3 mM compound
T1 sequence (O75164 1-1064): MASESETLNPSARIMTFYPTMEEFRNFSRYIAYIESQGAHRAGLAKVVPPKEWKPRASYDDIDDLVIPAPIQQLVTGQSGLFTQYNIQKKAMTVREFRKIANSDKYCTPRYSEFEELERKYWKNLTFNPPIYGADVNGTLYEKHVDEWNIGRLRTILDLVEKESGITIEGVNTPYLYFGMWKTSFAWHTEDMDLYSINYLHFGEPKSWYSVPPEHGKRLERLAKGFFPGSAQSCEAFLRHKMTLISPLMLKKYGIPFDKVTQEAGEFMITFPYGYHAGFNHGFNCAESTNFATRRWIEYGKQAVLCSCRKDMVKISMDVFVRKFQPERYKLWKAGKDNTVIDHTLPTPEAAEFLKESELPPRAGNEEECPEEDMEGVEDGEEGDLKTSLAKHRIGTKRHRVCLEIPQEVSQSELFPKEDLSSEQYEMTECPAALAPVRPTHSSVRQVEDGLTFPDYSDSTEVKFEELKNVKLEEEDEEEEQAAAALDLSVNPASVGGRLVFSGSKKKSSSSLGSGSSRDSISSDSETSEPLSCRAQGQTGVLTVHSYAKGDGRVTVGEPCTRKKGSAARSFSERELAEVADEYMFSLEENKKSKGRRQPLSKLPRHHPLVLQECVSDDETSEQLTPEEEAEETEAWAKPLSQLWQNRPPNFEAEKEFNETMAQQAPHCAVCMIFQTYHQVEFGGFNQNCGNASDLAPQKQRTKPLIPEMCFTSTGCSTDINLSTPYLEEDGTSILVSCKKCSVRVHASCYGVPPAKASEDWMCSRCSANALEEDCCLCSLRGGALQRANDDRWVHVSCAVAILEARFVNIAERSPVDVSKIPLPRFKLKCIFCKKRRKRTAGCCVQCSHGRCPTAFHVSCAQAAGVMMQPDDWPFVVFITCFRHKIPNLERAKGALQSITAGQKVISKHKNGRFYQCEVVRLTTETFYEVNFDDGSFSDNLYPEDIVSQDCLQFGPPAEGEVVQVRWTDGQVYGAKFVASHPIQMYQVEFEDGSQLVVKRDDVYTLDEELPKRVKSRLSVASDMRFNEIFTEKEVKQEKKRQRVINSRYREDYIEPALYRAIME

KDM4A N198A mutant [1] = target: T2, KDM4A N198A mutant (Homo sapiens, UniProt O75164, N198A); assay: MALDI demethylase assay, H3K9me3 substrate peptide, N198A mutant; settings: for inhibition of demethylase activity: 100 μM compound, 50 μM 2KG, MALDI-MS; for IC50: MALDI demethylase assay, dose-dependent
T2 sequence (O75164 1-1064 N198A): T1 sequence (O75164 1-1064) with N198A

KDM4A N198A mutant [2] = target: T2, KDM4A N198A mutant; assay: Demethylation of full-length H3Kc9me3 by western blot with H3K9me3 antibody; settings: in presence of 2KG
Procedure, shortened: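 Substrate is full-length histone H3 carrying a trimethyl-lysine analogue at K9 (H3KC9me3), installed chemically by the thialysine approach and verified by ESI-HRMS. The substrate is incubated with the KDM4A N198A mutant. Remaining K9 trimethylation is then detected by western blot with an anti-H3K9me3 antibody.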

KDM4A N198G mutant = target: T3, KDM4A N198G mutant (Homo sapiens, UniProt O75164, N198G); assay: MALDI demethylase assay, H3K9me3 substrate peptide, N198G mutant
T3 sequence (O75164 1-1064 N198G): T1 sequence (O75164 1-1064) with N198G

inhibition of wild type KDM4A (wild type KDM4A)	inhibition of demethylase activity (KDM4A N198A mutant [1])	selectivity over the wild type enzyme (KDM4A N198A mutant [1]; N198A mutant vs wild type KDM4A)	IC50 (KDM4A N198A mutant [1]; N198A mutant)	Hill slope (KDM4A N198A mutant [1]; N198A mutant, dose-response of IC50 experiment)	inhibition of demethylation of full-length H3Kc9me3 (KDM4A N198A mutant [2])	inhibition of demethylase activity (KDM4A N198G mutant; 100 μM compound, 50 μM 2KG, MALDI-MS)	IC50 (KDM4A N198G mutant; N198G mutant, MALDI demethylase assay)	Molecule
no more than 30%	significantly inhibited	more than 20 fold	80 µM					propyl-NOG [compound 5]
About 50%	significantly inhibited		139 µM	−1.06	significantly inhibited			CCC(NC(=O)C(=O)O)C(=O)O (centres unmarked) [compound 3, ethyl-NOG]
						inhibited	288 µM	CC(C)C[C@H](NC(=O)C(=O)O)C(=O)O [compound 7, leucine-NOG]
